How the values were obtained:
Lung [1] = assay: Biodistribution in ddY mouse lung at 1 uCi/100 uL, iv after 120 mins by gamma counting; assay type: ADME, organism-based; conditions: in vivo, 2 h
Lung [2] = assay: Biodistribution in ddY mouse lung at 1 uCi/100 uL, iv after 2 mins by gamma counting; assay type: ADME, organism-based; conditions: in vivo
Spleen [3] = assay: Biodistribution in ddY mouse spleen at 1 uCi/100 uL, iv after 120 mins by gamma counting; assay type: ADME, organism-based; conditions: in vivo, 2 h
Liver [4] = assay: Biodistribution in ddY mouse liver at 1 uCi/100 uL, iv after 60 mins by gamma counting; assay type: ADME, organism-based; conditions: in vivo, 1 h
Lung [5] = assay: Biodistribution in ddY mouse lung at 1 uCi/100 uL, iv after 60 mins by gamma counting; assay type: ADME, organism-based; conditions: in vivo, 1 h
Brain [6] = assay: Biodistribution in ddY mouse brain at 1 uCi/100 uL, iv after 60 mins by gamma counting; assay type: ADME, organism-based; conditions: in vivo, 1 h
Summary of the method: (§1)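 Normal female ddY mice (5 weeks, about 20 g; n = 4 per group) received radiotracer iv. Organs were removed and weighed at 2–120 min and counted in a γ-counter. Percent dose per gram of wet tissue was calculated against diluted aliquots of the injected material and reported as mean ± SD.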

Blood [7] = assay: Biodistribution in ddY mouse blood at 1 uCi/100 uL, iv after 120 mins by gamma counting; assay type: ADME, organism-based; conditions: in vivo, 2 h; summary of the method: as §1
Thyroid gland [8] = assay: Biodistribution in ddY mouse thyroid at 1 uCi/100 uL, iv after 15 mins by gamma counting; assay type: ADME, organism-based; conditions: in vivo, 0.25 h
Spleen [9] = assay: Biodistribution in ddY mouse spleen at 1 uCi/100 uL, iv after 60 mins by gamma counting; assay type: ADME, organism-based; conditions: in vivo, 1 h
Brain [10] = assay: Biodistribution in ddY mouse brain at 1 uCi/100 uL, iv after 120 mins by gamma counting; assay type: ADME, organism-based; conditions: in vivo, 2 h; summary of the method: as §1
Kidney [11] = assay: Biodistribution in ddY mouse kidney at 1 uCi/100 uL, iv after 120 mins by gamma counting; assay type: ADME, organism-based; conditions: in vivo, 2 h; summary of the method: as §1
Intestine [12] = assay: Biodistribution in ddY mouse intestine at 1 uCi/100 uL, iv after 60 mins by gamma counting; assay type: ADME, organism-based; conditions: in vivo, 1 h; summary of the method: as §1
Blood [13] = assay: Biodistribution in ddY mouse blood at 1 uCi/100 uL, iv after 30 mins by gamma counting; assay type: ADME, organism-based; conditions: in vivo, 0.5 h; summary of the method: as §1
Stomach [14] = assay: Biodistribution in ddY mouse stomach at 1 uCi/100 uL, iv after 30 mins by gamma counting; assay type: ADME, organism-based; conditions: in vivo, 0.5 h
Stomach [15] = assay: Biodistribution in ddY mouse stomach at 1 uCi/100 uL, iv after 2 mins by gamma counting; assay type: ADME, organism-based; conditions: in vivo
Kidney [16] = assay: Biodistribution in ddY mouse kidney at 1 uCi/100 uL, iv after 60 mins by gamma counting; assay type: ADME, organism-based; conditions: in vivo, 1 h
Intestine [17] = assay: Biodistribution in ddY mouse intestine at 1 uCi/100 uL, iv after 120 mins by gamma counting; assay type: ADME, organism-based; conditions: in vivo, 2 h; summary of the method: as §1
Intestine [18] = assay: Biodistribution in ddY mouse intestine at 1 uCi/100 uL, iv after 15 mins by gamma counting; assay type: ADME, organism-based; conditions: in vivo, 0.25 h; summary of the method: as §1
Spleen [19] = assay: Biodistribution in ddY mouse spleen at 1 uCi/100 uL, iv after 30 mins by gamma counting; assay type: ADME, organism-based; conditions: in vivo, 0.5 h
Liver [20] = assay: Biodistribution in ddY mouse liver at 1 uCi/100 uL, iv after 2 mins by gamma counting; assay type: ADME, organism-based; conditions: in vivo
Thyroid gland [21] = assay: Biodistribution in ddY mouse thyroid at 1 uCi/100 uL, iv after 120 mins by gamma counting; assay type: ADME, organism-based; conditions: in vivo, 2 h
Heart [22] = assay: Biodistribution in ddY mouse heart at 1 uCi/100 uL, iv after 60 mins by gamma counting; assay type: ADME, organism-based; conditions: in vivo, 1 h; summary of the method: as §1
Heart [23] = assay: Biodistribution in ddY mouse heart at 1 uCi/100 uL, iv after 15 mins by gamma counting; assay type: ADME, organism-based; conditions: in vivo, 0.25 h; summary of the method: as §1
Liver [24] = assay: Biodistribution in ddY mouse liver at 1 uCi/100 uL, iv after 30 mins by gamma counting; assay type: ADME, organism-based; conditions: in vivo, 0.5 h
Heart [25] = assay: Biodistribution in ddY mouse heart at 1 uCi/100 uL, iv after 30 mins by gamma counting; assay type: ADME, organism-based; conditions: in vivo, 0.5 h; summary of the method: as §1
Brain [26] = assay: Biodistribution in ddY mouse brain at 1 uCi/100 uL, iv after 2 mins by gamma counting; assay type: ADME, organism-based; conditions: in vivo; summary of the method: as §1
[27] = Partition coefficient, log D of the compound; assay type: physicochemical; conditions: octanol/water
Summary of the method: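 Radiotracer partitioned between n-octanol and PBS: vortexed 3 min at room temperature, centrifuged 5 min at 3000 rpm. Weighed samples of the octanol (100 μL) and buffer (500 μL) layers were counted. log D is the log of the ratio of counts per gram, octanol versus PBS.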

Blood [28] = assay: Biodistribution in ddY mouse blood at 1 uCi/100 uL, iv after 2 mins by gamma counting; assay type: ADME, organism-based; conditions: in vivo; summary of the method: as §1
Intestine [29] = assay: Biodistribution in ddY mouse intestine at 1 uCi/100 uL, iv after 30 mins by gamma counting; assay type: ADME, organism-based; conditions: in vivo, 0.5 h; summary of the method: as §1
Intestine [30] = assay: Biodistribution in ddY mouse intestine at 1 uCi/100 uL, iv after 2 mins by gamma counting; assay type: ADME, organism-based; conditions: in vivo; summary of the method: as §1
Spleen [31] = assay: Biodistribution in ddY mouse spleen at 1 uCi/100 uL, iv after 15 mins by gamma counting; assay type: ADME, organism-based; conditions: in vivo, 0.25 h
Liver [32] = assay: Biodistribution in ddY mouse liver at 1 uCi/100 uL, iv after 15 mins by gamma counting; assay type: ADME, organism-based; conditions: in vivo, 0.25 h
Brain [33] = assay: Biodistribution in ddY mouse brain at 1 uCi/100 uL, iv after 30 mins by gamma counting; assay type: ADME, organism-based; conditions: in vivo, 0.5 h; summary of the method: as §1
Stomach [34] = assay: Biodistribution in ddY mouse stomach at 1 uCi/100 uL, iv after 60 mins by gamma counting; assay type: ADME, organism-based; conditions: in vivo, 1 h
Thyroid gland [35] = assay: Biodistribution in ddY mouse thyroid at 1 uCi/100 uL, iv after 30 mins by gamma counting; assay type: ADME, organism-based; conditions: in vivo, 0.5 h
Stomach [36] = assay: Biodistribution in ddY mouse stomach at 1 uCi/100 uL, iv after 15 mins by gamma counting; assay type: ADME, organism-based; conditions: in vivo, 0.25 h
Heart [37] = assay: Biodistribution in ddY mouse heart at 1 uCi/100 uL, iv after 2 mins by gamma counting; assay type: ADME, organism-based; conditions: in vivo; summary of the method: as §1
Stomach [38] = assay: Biodistribution in ddY mouse stomach at 1 uCi/100 uL, iv after 120 mins by gamma counting; assay type: ADME, organism-based; conditions: in vivo, 2 h
Blood [39] = assay: Biodistribution in ddY mouse blood at 1 uCi/100 uL, iv after 60 mins by gamma counting; assay type: ADME, organism-based; conditions: in vivo, 1 h; summary of the method: as §1
Kidney [40] = assay: Biodistribution in ddY mouse kidney at 1 uCi/100 uL, iv after 30 mins by gamma counting; assay type: ADME, organism-based; conditions: in vivo, 0.5 h
Liver [41] = assay: Biodistribution in ddY mouse liver at 1 uCi/100 uL, iv after 120 mins by gamma counting; assay type: ADME, organism-based; conditions: in vivo, 2 h
Lung [42] = assay: Biodistribution in ddY mouse lung at 1 uCi/100 uL, iv after 15 mins by gamma counting; assay type: ADME, organism-based; conditions: in vivo, 0.25 h
Thyroid gland [43] = assay: Biodistribution in ddY mouse thyroid at 1 uCi/100 uL, iv after 2 mins by gamma counting; assay type: ADME, organism-based; conditions: in vivo
Heart [44] = assay: Biodistribution in ddY mouse heart at 1 uCi/100 uL, iv after 120 mins by gamma counting; assay type: ADME, organism-based; conditions: in vivo, 2 h; summary of the method: as §1
Kidney [45] = assay: Biodistribution in ddY mouse kidney at 1 uCi/100 uL, iv after 15 mins by gamma counting; assay type: ADME, organism-based; conditions: in vivo, 0.25 h; summary of the method: as §1
Spleen [46] = assay: Biodistribution in ddY mouse spleen at 1 uCi/100 uL, iv after 2 mins by gamma counting; assay type: ADME, organism-based; conditions: in vivo
Lung [47] = assay: Biodistribution in ddY mouse lung at 1 uCi/100 uL, iv after 30 mins by gamma counting; assay type: ADME, organism-based; conditions: in vivo, 0.5 h
Brain [48] = assay: Biodistribution in ddY mouse brain at 1 uCi/100 uL, iv after 15 mins by gamma counting; assay type: ADME, organism-based; conditions: in vivo, 0.25 h; summary of the method: as §1
Thyroid gland [49] = assay: Biodistribution in ddY mouse thyroid at 1 uCi/100 uL, iv after 60 mins by gamma counting; assay type: ADME, organism-based; conditions: in vivo, 1 h
Blood [50] = assay: Biodistribution in ddY mouse blood at 1 uCi/100 uL, iv after 15 mins by gamma counting; assay type: ADME, organism-based; conditions: in vivo, 0.25 h; summary of the method: as §1
Kidney [51] = assay: Biodistribution in ddY mouse kidney at 1 uCi/100 uL, iv after 2 mins by gamma counting; assay type: ADME, organism-based; conditions: in vivo; summary of the method: as §1
Brain [52] = assay: Ratio of drug uptake in ddY mouse brain at 1 uCi/100 uL, iv after 2 mins to drug uptake in ddY mouse brain at 1 uCi/100 uL, iv after 60 mins; assay type: ADME, organism-based; conditions: in vivo
Summary of the method: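 Normal female ddY mice (5 weeks) received the radiotracer iv, and brain uptake (% ID/g, n = 4) was measured by gamma counting at 2 and 60 min. The index is brain uptake at 2 min divided by brain uptake at 60 min.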

Drug uptake (Lung [1]): 3.9 % ID/g
Drug uptake (Lung [2]): 9.67 % ID/g
Drug uptake (Spleen [3]): 1.23 % ID/g
Drug uptake (Liver [4]): 22.63 % ID/g
Drug uptake (Lung [5]): 3.5 % ID/g
Drug uptake (Brain [6]): 0.71 % ID/g
Drug uptake (Blood [7]): 4.46 % ID/g
Drug uptake (Thyroid gland [8]): 28.09 % ID/g
Drug uptake (Spleen [9]): 1.52 % ID/g
Drug uptake (Brain [10]): 0.54 % ID/g
Drug uptake (Kidney [11]): 13.43 % ID/g
Drug uptake (Intestine [12]): 23.62 % ID/g
Drug uptake (Blood [13]): 4.84 % ID/g
Drug uptake (Stomach [14]): 3.17 % ID/organ
Drug uptake (Stomach [15]): 3.26 % ID/organ
Drug uptake (Kidney [16]): 10.46 % ID/g
Drug uptake (Intestine [17]): 41.29 % ID/g
Drug uptake (Intestine [18]): 10.33 % ID/g
Drug uptake (Spleen [19]): 2.22 % ID/g
Drug uptake (Liver [20]): 39.22 % ID/g
Drug uptake (Thyroid gland [21]): 72.93 % ID/g
Drug uptake (Heart [22]): 1.74 % ID/g
Drug uptake (Heart [23]): 4.14 % ID/g
Drug uptake (Liver [24]): 23.88 % ID/g
Drug uptake (Heart [25]): 3.29 % ID/g
Drug uptake (Brain [26]): 4.68 % ID/g
logD [27]: 3.55
Drug uptake (Blood [28]): 7.48 % ID/g
Drug uptake (Intestine [29]): 13.19 % ID/g
Drug uptake (Intestine [30]): 3.53 % ID/g
Drug uptake (Spleen [31]): 3.36 % ID/g
Drug uptake (Liver [32]): 40.83 % ID/g
Drug uptake (Brain [33]): 1.38 % ID/g
Drug uptake (Stomach [34]): 3.34 % ID/organ
Drug uptake (Thyroid gland [35]): 27.78 % ID/g
Drug uptake (Stomach [36]): 3.82 % ID/organ
Drug uptake (Heart [37]): 8.11 % ID/g
Drug uptake (Stomach [38]): 4.49 % ID/organ
Drug uptake (Blood [39]): 3.35 % ID/g
Drug uptake (Kidney [40]): 15.54 % ID/g
Drug uptake (Liver [41]): 27.83 % ID/g
Drug uptake (Lung [42]): 7.42 % ID/g
Drug uptake (Thyroid gland [43]): 18.2 % ID/g
Drug uptake (Heart [44]): 1.91 % ID/g
Drug uptake (Kidney [45]): 16.49 % ID/g
Drug uptake (Spleen [46]): 4.57 % ID/g
Drug uptake (Lung [47]): 6.18 % ID/g
Drug uptake (Brain [48]): 2.62 % ID/g
Drug uptake (Thyroid gland [49]): 23.96 % ID/g
Drug uptake (Blood [50]): 6.02 % ID/g
Drug uptake (Kidney [51]): 14.73 % ID/g
Ratio (Brain [52]): 6.59
SMILES: CNc1ccc(/C=C/C(=O)/C=C/c2ccc([125I])cc2)cc1
